Publication PMC10835327 (Heliyon, 2024)

Target: HSA (human serum albumin) (Homo sapiens, UniProt P02768)
Experiment: intrinsic fluorescence quenching, double-logarithmic plot
Assay type: binding
Details: Tris-HCl pH 7.40, 298 K, no added metal ion
Summary of the method: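 HSA (1.00 × 10−4 mol L−1) titrated stepwise with test compound dissolved in DMSO. Emission spectra recorded at 300–600 nm with excitation at 292 nm and both slits at 15 nm. Spectra taken at 291, 298, 304 and 310 K. Intensities corrected for inner-filter effect. Ka and n derived from double-logarithmic fit of intensity versus quencher concentration.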

Sequence of HSA (human serum albumin) (P02768 25-609): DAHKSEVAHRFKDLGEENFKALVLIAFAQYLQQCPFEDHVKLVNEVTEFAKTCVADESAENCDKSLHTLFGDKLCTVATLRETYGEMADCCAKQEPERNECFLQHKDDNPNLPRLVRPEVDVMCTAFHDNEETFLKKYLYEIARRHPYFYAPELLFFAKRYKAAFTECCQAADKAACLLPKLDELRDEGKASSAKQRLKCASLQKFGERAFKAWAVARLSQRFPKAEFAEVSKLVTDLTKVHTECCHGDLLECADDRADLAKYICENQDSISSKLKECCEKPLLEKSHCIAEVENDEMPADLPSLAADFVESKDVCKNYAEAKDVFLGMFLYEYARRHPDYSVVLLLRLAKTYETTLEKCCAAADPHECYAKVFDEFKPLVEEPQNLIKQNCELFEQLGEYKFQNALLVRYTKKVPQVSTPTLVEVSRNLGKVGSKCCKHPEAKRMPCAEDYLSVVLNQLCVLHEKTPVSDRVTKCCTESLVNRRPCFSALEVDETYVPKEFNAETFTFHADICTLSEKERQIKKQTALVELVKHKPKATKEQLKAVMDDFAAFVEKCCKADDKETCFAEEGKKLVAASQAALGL

Ka/(L.mol^-1) (n = 0.9857) | Ka/(L.mol^-1) (n = 1.0099) | Compound
2.5668 × 10^4 ±2.0417 L∙mol^−1 |  | COc1cc(/C=C/C(=O)O)ccc1O [FA, ferulic acid]
 | 8.7256 × 10^4 ±1.1863 L∙mol^−1 | COC(=O)/C=C/c1ccc(O)c(OC)c1 [FAM, ferulic acid methyl ester]
